Measurements: ChEMBL document CHEMBL3603756, “Synthesis and apoptotic activity of new pyrazole derivatives in cancer cell lines” (2015)
Active and inactive are the calls of the source. The calls are words filed in the database; no cut-off is given here.

What was measured:
[1] = system: HEp-2; assay: Induction of cell cycle arrest in human Hep2 cells assessed accumulation at S phase at 50 ug/ml incubated for 24 hrs by propidium iodide staining based flow cytometry (reference value: 21.06%); assay type: functional
[2] = system: HEp-2; assay: Induction of cell cycle arrest in human Hep2 cells assessed accumulation at G2/M phase at 10 ug/ml incubated for 24 hrs by propidium iodide staining based flow cytometry (reference value: 7.82%); assay type: functional
[3] = Cytotoxicity against human HCT8 cells assessed as cell viability at 50 ug/ml incubated for 24 hrs by MTS assay; assay type: functional; conditions: HCT-8, 24 h, read-out: Activity
Procedure, shortened: (§1)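 Cells were held at 37 °C, 5% CO2 in humid air. HEp-2 (5 x 10³/well) and HCT-8 (7 x 10³/well) grew in DMEM + 10% heat-inactivated FBS and got compound (binary dilutions) 24 h after seeding. THP-1 (5 x 10³ cells, RPMI-1640 + 10% FBS) were added directly to the dilutions. Exposure lasted 24 h. MTS (CellTiter 96 AQueous One) read-out was absorbance at 490 nm.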

[4] = Cytotoxicity against human HCT8 cells assessed as cell viability at 12.5 ug/ml incubated for 24 hrs by MTS assay; assay type: functional; conditions: HCT-8, 24 h, read-out: Activity; procedure, shortened: as §1
[5] = Reduction in PRKAA2 gene expression in human Hep2 cells at 50 ug/ml incubated for 24 hrs by real-time PCR method; assay type: functional, cell-based; conditions: HEp-2
Procedure, shortened: (§2)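 HEp-2 cells were treated 24 h at 10 or 50 µg/mL. Total RNA was extracted with Trizol, and 2 µg was reverse-transcribed. 50 ng cDNA went into TaqMan real-time PCR with beta-actin as endogenous control. Relative expression was calculated by the ∆∆CT method. Each experiment was run three times.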

[6] = Reduction in PRKAA1 gene expression in human Hep2 cells at 50 ug/ml incubated for 24 hrs by real-time PCR method; assay type: functional, cell-based; conditions: HEp-2; procedure, shortened: as §2
[7] = system: HEp-2; assay: Induction of cell cycle arrest in human Hep2 cells assessed accumulation at G2/M phase at 50 ug/ml incubated for 24 hrs by propidium iodide staining based flow cytometry (reference value: 7.82%); assay type: functional
[8] = Cytotoxicity against human Hep2 cells assessed as cell viability at 25 ug/ml incubated for 24 hrs by MTS assay; assay type: functional; conditions: HEp-2, 24 h, read-out: Activity; procedure, shortened: as §1
[9] = system: HEp-2; assay: Induction of cell cycle arrest in human Hep2 cells assessed accumulation at G0/G1 phase at 10 ug/ml incubated for 24 hrs by propidium iodide staining based flow cytometry (reference value: 74.51%); assay type: functional
[10] = system: HEp-2; assay: Induction of cell cycle arrest in human Hep2 cells assessed accumulation at G2/M phase incubated for 24 hrs by propidium iodide staining based flow cytometry; assay type: functional
[11] = system: THP-1; assay: Cytotoxicity against human THP1 cells assessed as cell viability at 25 ug/ml incubated for 24 hrs by MTS assay; assay type: functional; conditions: THP-1, 24 h, read-out: Activity; procedure, shortened: as §1
[12] = Reduction in PRKAA2 gene expression in human Hep2 cells at 10 ug/ml incubated for 24 hrs by real-time PCR method; assay type: functional, cell-based; conditions: HEp-2; procedure, shortened: as §2
[13] = system: HCT-8; assay: Induction of apoptosis in human HCT8 cells assessed early apoptosis level at 50 ug/ml incubated for 24 hrs by annexin V-FITC and propidium iodide staining based flow cytometry (reference value: 0.75%); assay type: functional
[14] = Cytotoxicity against human HCT8 cells assessed as cell viability at 25 ug/ml incubated for 24 hrs by MTS assay; assay type: functional; conditions: HCT-8, 24 h, read-out: Activity; procedure, shortened: as §1
[15] = Reduction in PRKAA1 gene expression in human Hep2 cells at 10 ug/ml incubated for 24 hrs by real-time PCR method; assay type: functional, cell-based; conditions: HEp-2; procedure, shortened: as §2
[16] = system: THP-1; assay: Cytotoxicity against human THP1 cells assessed as cell viability at 50 ug/ml incubated for 24 hrs by MTS assay; assay type: functional; conditions: THP-1, 24 h, read-out: Activity; procedure, shortened: as §1
[17] = system: HCT-8; assay: Induction of apoptosis in human HCT8 cells assessed viable cells level at 50 ug/ml incubated for 24 hrs by annexin V-FITC and propidium iodide staining based flow cytometry (reference value: 93.3%); assay type: functional
[18] = Cytotoxicity against human Hep2 cells assessed as cell viability at 50 ug/ml incubated for 24 hrs by MTS assay; assay type: functional; conditions: HEp-2, 24 h, read-out: Activity; procedure, shortened: as §1
[19] = system: THP-1; assay: Cytotoxicity against human THP1 cells assessed as cell viability at 12.5 ug/ml incubated for 24 hrs by MTS assay; assay type: functional; conditions: THP-1, 24 h, read-out: Activity; procedure, shortened: as §1
[20] = system: HEp-2; assay: Induction of cell cycle arrest in human Hep2 cells assessed accumulation at G0/G1 phase at 50 ug/ml incubated for 24 hrs by propidium iodide staining based flow cytometry (reference value: 74.51%); assay type: functional
[21] = system: HCT-8; assay: Induction of apoptosis in human HCT8 cells assessed late apoptosis level at 50 ug/ml incubated for 24 hrs by annexin V-FITC and propidium iodide staining based flow cytometry (reference value: 4.8%); assay type: functional
[22] = Cytotoxicity against human Hep2 cells assessed as cell viability at 12.5 ug/ml incubated for 24 hrs by MTS assay; assay type: functional; conditions: HEp-2, 24 h, read-out: Activity; procedure, shortened: as §1
[23] = system: HCT-8; assay: Induction of apoptosis in human HCT8 cells assessed necrosis level at 50 ug/ml incubated for 24 hrs by annexin V-FITC and propidium iodide staining based flow cytometry (reference value: 1.12%); assay type: functional
[24] = system: HEp-2; assay: Induction of cell cycle arrest in human Hep2 cells assessed accumulation at S phase at 10 ug/ml incubated for 24 hrs by propidium iodide staining based flow cytometry (reference value: 21.06%); assay type: functional
[25] = system: HEp-2; assay: Reduction in survivin protein levels in human Hep2 cells at 50 ug/ml incubated for 24 hrs by protein array method; assay type: functional, cell-based
[26] = system: HEp-2; assay: Increase in cleaved-caspase-3 levels in human Hep2 cells at 50 ug/ml incubated for 24 hrs by protein array method; assay type: functional, cell-based
[27] = system: HEp-2; assay: Reduction in XIAP levels in human Hep2 cells at 50 ug/ml incubated for 24 hrs by protein array method; assay type: functional, cell-based
[28] = system: HEp-2; assay: Reduction in HSP27 protein levels in human Hep2 cells at 50 ug/ml incubated for 24 hrs by protein array method; assay type: functional, cell-based
[29] = system: HEp-2; assay: Increase in Fas/TNFRSF6 protein expression in human Hep2 cells at 50 ug/ml incubated for 24 hrs by protein array method; assay type: functional, cell-based
[30] = system: HEp-2; assay: Induction of apoptosis in human Hep2 cells assessed as increase in p53 S15/S46/S392 phosphorylation level at 50 ug/ml incubated for 24 hrs by protein array method; assay type: functional, cell-based
[31] = system: HEp-2; assay: Reduction in c-IAP1 levels in human Hep2 cells at 50 ug/ml incubated for 24 hrs by protein array method; assay type: functional, cell-based
[32] = system: HEp-2; assay: Increase in TRAIL-R2 protein expression in human Hep2 cells at 50 ug/ml incubated for 24 hrs by protein array method; assay type: functional, cell-based
[33] = system: HEp-2; assay: Increase in TRAIL-R1 protein expression in human Hep2 cells at 50 ug/ml incubated for 24 hrs by protein array method; assay type: functional, cell-based
[34] = system: HEp-2; assay: Reduction in HSP70 protein levels in human Hep2 cells at 50 ug/ml incubated for 24 hrs by protein array method; assay type: functional, cell-based
[35] = system: HEp-2; assay: Reduction in pro-caspase-3 levels in human Hep2 cells at 50 ug/ml incubated for 24 hrs by protein array method; assay type: functional, cell-based
[36] = system: HEp-2; assay: Increase in FADD protein expression in human Hep2 cells at 50 ug/ml incubated for 24 hrs by protein array method; assay type: functional, cell-based
[37] = system: HEp-2; assay: Reduction in c-IAP2 levels in human Hep2 cells at 50 ug/ml incubated for 24 hrs by protein array method; assay type: functional, cell-based
[38] = system: HEp-2; assay: Reduction in livin protein levels in human Hep2 cells at 50 ug/ml incubated for 24 hrs by protein array method; assay type: functional, cell-based
[39] = system: HEp-2; assay: Increase in caspase-8 levels in human Hep2 cells at 50 ug/ml incubated for 24 hrs by protein array method; assay type: functional, cell-based

| Compound | Activity [1] | Activity [2] | viability at 50 µg/mL [3] | viability at 12.5 µg/mL [4] | Activity [5] | Activity [6] | Activity [7] | viability at 25 µg/mL [8] | Activity [9] | Activity [10] | viability at 25 µg/mL [11] | Activity [12] | Activity [13] | viability at 25 µg/mL [14] | Activity [15] | viability at 50 µg/mL [16] | Activity [17] | viability at 50 µg/mL [18] | viability at 12.5 µg/mL [19] | Activity [20] | further results |
| --- | --- | --- | --- | --- | --- | --- | --- | --- | --- | --- | --- | --- | --- | --- | --- | --- | --- | --- | --- | --- | --- |
| Cn1cc(C(=O)NC(=S)Nc2ccc(Br)cc2)cn1 | 22.6% | 9.91% | 91.7% | 100% | Active | Active | 18.75% | 100% | 75.28% | Dose-dependent effect | 72.9% | Active | 2.78% | 100% | Active | 37% | 91.7% | 90% | 100% | 67.63% | Activity [21]: 3.83%; viability at 12.5 µg/mL [22]: 100%; Activity [23]: 1.73%; Activity [24]: 16.97% |
| Cn1cc(C(=O)/N=C2\SCC(C)(O)N2c2ccc(I)cc2)cn1 (centres undefined) | 27.01% | 14.92% | 90.2% | 100% | Active | Active | 33.4% | 100% | 74.73% | Dose-dependent effect | 84.1% | Active | 4.96% | 100% | Active | 38.4% | 90.2% | 89% | 97% | 43.62% | Activity [25]: Active; Activity [26]: Active; Activity [27]: Active; Activity [28]: Active; Activity [29]: Active; Activity [30]: Active; Activity [31]: Active; Activity [32]: Active; Activity [33]: Active; Activity [34]: Active; Activity [35]: Active; Activity [21]: 3.37%; viability at 12.5 µg/mL [22]: 100%; Activity [23]: 1.44%; Activity [36]: Active; Activity [37]: Active; Activity [24]: 17.85%; Activity [38]: Active; Activity [39]: Active |
| Cc1cs/c(=N\C(=O)c2cnn(C)c2)n1-c1ccc(Br)cc1 | 24.2% | 7.76% | 89.4% | 100% | Active | Active | 19.45% | 95% | 74.24% | Dose-dependent effect | 87.6% | Active | 4.47% | 97% | Active | 41.6% | 89.4% | 85% | 97% | 63.34% | Activity [21]: 3.44%; viability at 12.5 µg/mL [22]: 100%; Activity [23]: 2.66%; Activity [24]: 21.45% |
| Cn1cc(C(=O)/N=C2\SCC(C)(O)N2c2ccc(Br)cc2)cn1 (centres undefined) | 28.71% | 19.88% | 85.7% | 98% | Active | Active | 39.46% | 92% | 62.35% | Dose-dependent effect | 67.4% | Active | 6.22% | 95% | Active | 33.9% | 85.7% | 91% | 95% | 37.33% | Activity [21]: 6.76%; viability at 12.5 µg/mL [22]: 100%; Activity [23]: 1.34%; Activity [24]: 19.2% |
| Cn1cc(C(=O)NC(=S)Nc2ccc(I)cc2)cn1 | 24.79% | 11.98% | 93.3% | 100% | Active | Active | 15.88% | 100% | 71.62% | Dose-dependent effect | 79.3% | Active | 2.31% | 100% | Active | 35.2% | 93.3% | 93% | 100% | 74.24% | Activity [21]: 3.1%; viability at 12.5 µg/mL [22]: 100%; Activity [23]: 1.25%; Activity [24]: 17.26% |
| Cn1cc(C(=O)NC(=S)Nc2ccccc2I)cn1 | 18.14% | 6.86% | 91.8% | 100% | Active | Active | 15.92% | 100% | 76.4% | Dose-dependent effect | 84% | Active | 2.01% | 100% | Active | 31.3% | 91.8% | 90% | 100% | 67.6% | Activity [21]: 3.75%; viability at 12.5 µg/mL [22]: 100%; Activity [23]: 2.49%; Activity [24]: 21.88% |
